Reference: PMC11995693 (Journal of medicinal chemistry, 2025)
Entries after “also recorded” stand apart in the source; their conditions may differ. Read-outs that look alike come from different tables or passages of the source. Each block holds one compound with its values, some of them ahead of it.

Experiments:
NHEKs = experiment: Screening of TLR3 and IL-6 mRNA expression in NHEKs; format: cell-based, human
C57BL/6 mice = conditions: cited from earlier work; for hair growth: topical application
PAMPA-GIT permeability = format: in vitro ADME
Method in brief: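 Stirred PAMPA sandwich with the acceptor-side filter coated in GIT-0 lipid. Donor held test or reference compound at 10 μM in pH 7.4 buffer with 0.2% DMSO, against pH 7.4 sink buffer. Incubated 4 h at room temperature. Donor and acceptor were sampled and quantified by LC-MS/MS. Effective permeability (Pe, cm/s) was calculated from filter area × 70% porosity, phase volumes, incubation and steady-state time, and donor concentrations, with membrane retention factor.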

[1] = Oral pharmacokinetics in mice; format: in vivo, C57BL6 mice; conditions: 100 mg/kg equivalent
[2] = tested on: Poly(I:C) + IFNγ stimulated NHEK cells; experiment: Poly; format: cell-based, human; conditions: for inhibition of IFNγ-inducible chemokines (CXCL9, CXCL10, CXCL11): 30–100 μM
Method in brief: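 Primary human epidermal keratinocytes were seeded and incubated overnight at 37 °C. They were stimulated with Poly(I:C) (50 μg/mL) plus IFNγ (5 ng/mL), with or without test compound at 1, 10, 30 or 100 μM, for 8 h. RNA was isolated, and TaqMan RT-PCR gave fold changes in IL-6, IFNβ, IL-1β, CXCL9, CXCL10 and CXCL11 expression.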

[3] = Chemical stability in pH buffers; format: physicochemical
[4] = Preliminary toxicity profile of P13, systemic administration; format: in vivo; conditions: two doses, systemic administration (Figure S2, Table S1)

permeability in PAMPA, in words (PAMPA-GIT permeability): poor permeability
Compound: C=C(CC(=O)OC)C(=O)O [Compound 4-MI, 4-methyl itaconate]
effect on TLR3 and IL-6 mRNA / cytokine production, in words (NHEKs; Figure S1): neither 4-MI nor 1A affected the mRNA expression; also recorded: failed to inhibit cytokine production | efficacy in vivo in the alopecia areata model (C57BL/6 mice; compared at equimolar doses): ineffective

intact prodrug in plasma [1]: not detectable
Compound: C=C(CC(=O)OCOC(=O)OC(C)C)C(=O)OCOC(=O)OC(C)C [Compound P2, Bis(((isopropoxycarbonyl)oxy)methyl) 2-Methylenesuccinate]
inhibition of mRNA expression of TLR3 and IL-6 (NHEKs; Figure S1): > 90% | inhibition of IFNβ, in words ([2]; 1–100 μM, 8 h): dose dependent inhibition | inhibition of IL-6, in words ([2]; 1–100 μM, 8 h): significant, dose-dependent inhibition | inhibition of IFNγ-inducible chemokines (CXCL9, CXCL10, CXCL11) ([2]; 8 h): over 50%

chemical stability at pH 7.4, in words [3]: complete instability
Compound: C=C(CC(=O)OCOC(=O)C(C)(C)C)C(=O)O [Compound P4, 2-Methylene-4-oxo-4-((pivaloyloxy)methoxy)butanoic Acid]

chemical stability at pH 7.4, in words [3]: complete instability
Compound: C=C(CC(=O)OCOC(=O)OC(C)C)C(=O)O [Compound P5, 4-(((Isopropoxycarbonyl)oxy)methoxy)-2-methylene-4-oxobutanoic Acid]

chemical stability at pH 7.4, in words [3]: complete instability
Compound: C=C(CC(=O)OCc1oc(=O)oc1C)C(=O)O [Compound P6, 4-((5-Methyl-2-oxo-1,3-dioxol-4-yl)methoxy)-2-methylene-4-oxobutanoic Acid]

permeation index (Pe) (PAMPA-GIT permeability): 3.21e-06 cm/s
Compound: C=C(CC(=O)OCCCOCCCCCCCCCCCCCCCC)C(=O)O [Compound P7, 4-(3-(Hexadecyloxy)-propoxy)-2-methylene-4-oxobutanoic Acid]

Compound: C=C(CC(=O)OCOC(=O)OC(C)C)C(=O)OC [Compound P9, 4-(((Isopropoxycarbonyl)oxy)methyl) 1-Methyl 2-Methylenesuccinate]
effect on IL-1β, in words ([2]; 100 μM): showed effects at 100 μM

intact prodrug in plasma [1]: undetectable
Compound: C=C(CC(=O)OC)C(=O)OCOC(=O)OC(C)C [Compound P13, 1-(((Isopropoxycarbonyl)oxy)methyl) 4-Methyl 2-Methylenesuccinate]
inhibition of mRNA expression of TLR3 and IL-6 (NHEKs; Figure S1): > 90% | skin concentrations (C57BL/6 mice; topical administration): considerable skin concentrations | hair growth (C57BL/6 mice): significantly promoted hair growth | hair growth (C57BL/6 mice; listed as SCD-153): significant increase in hair growth | hematological changes and weight loss [4]: No hematological changes or weight loss | inhibition of IL-6, in words ([2]; 1–100 μM, 8 h): significant, dose-dependent inhibition | inhibition of IFNγ-inducible chemokines (CXCL9, CXCL10, CXCL11) ([2]; 8 h): over 50%

Compound: C=C(CC(=O)O)C(=O)O [IA, Itaconic acid]
effect on TLR3 and IL-6 mRNA / cytokine production, in words (NHEKs; Figure S1): failed to inhibit cytokine production | effect on TLR3 and IL-6 mRNA / cytokine production, in words (NHEKs; Figure S1, listed as 1A): neither 4-MI nor 1A affected the mRNA expression | permeability in PAMPA, in words (PAMPA-GIT permeability): poor permeability
